# In ChEMBL document CHEMBL1125649, “Synthesis and antitumor activity of structural analogues of the epipodophyllotoxins” (J Med Chem, 1991):
# Columns and labels:
# Assay type in all cases: functional, cell-based
# [1] = test system: HT-29; assay: Growth inhibition of HT-29 (human colon adenocarcinoma) cell line.
# Outline: (§1)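 Cells from ATCC, grown in RPMI 1640 with 10% fetal calf serum. Compounds dissolved in DMSO, diluted in Earle's balanced salt solution then medium, 2-fold serial dilutions, each in triplicate versus triplicate drug-free controls. 2.5 × 10^3 cells per well, 72 h at 37 °C, 5% CO2. MTT added for 90 min, DMSO solubilization, absorbance at 570 nm. IC50 = 50% absorbance reduction versus control, by linear regression of dose-response curves.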
# [2] = test system: P388; assay: Growth inhibition of P388-D1 (murine leukemia) cell line.; conditions: Mus musculus; outline: as §1
# [3] = test system: A549; assay: Growth inhibition of A549 (human lung carcinoma) cell line.; outline: as §1
IC50 [1],IC50 [2],IC50 [3],Compound
3.2 µg/mL,0.57 µg/mL,1.1 µg/mL,COc1cc([C@H]2C[C@@H](OC)c3cc4c(cc32)OCO4)cc(OC)c1O
> 50 µg/mL,> 50 µg/mL,> 50 µg/mL,COc1cc([C@@H]2c3cc4c(cc3[C@H](O)[C@@]23CCOC3=O)OCO4)cc(OC)c1O
0.11 µg/mL,0.017 µg/mL,0.053 µg/mL,COc1cccc2c1C(=O)c1c(O)c3c(c(O)c1C2=O)C[C@@](O)(C(=O)CO)C[C@@H]3O[C@H]1C[C@H](N)[C@H](O)[C@H](C)O1 [DOXORUBICIN]
12.2 µg/mL,8 µg/mL,12.5 µg/mL,COc1cc([C@@H]2c3cc4c(cc3[C@]3(CO)COC(=O)[C@H]23)OCO4)cc(OC)c1O
41.5 µg/mL,8.1 µg/mL,46.9 µg/mL,COc1cc([C@H]2C[C@H](OC)c3cc4c(cc32)OCO4)cc(OC)c1O
1.7 µg/mL,0.063 µg/mL,1.03 µg/mL,COc1cc([C@@H]2c3cc4c(cc3[C@@H](O[C@@H]3O[C@@H]5CO[C@@H](C)O[C@H]5[C@H](O)[C@H]3O)[C@H]3COC(=O)[C@H]23)OCO4)cc(OC)c1O [ETOPOSIDE]
8.6 µg/mL,6.6 µg/mL,9.7 µg/mL,COc1cc([C@H]2C[C@H](OC3CCCCC3)c3cc4c(cc32)OCO4)cc(OC)c1O
0.032 µg/mL,0.014 µg/mL,0.038 µg/mL,COc1cc([C@H]2C[C@@H](O)c3cc4c(cc32)OCO4)cc(OC)c1OC
2.1 µg/mL,0.53 µg/mL,0.76 µg/mL,COc1cc([C@H]2C[C@@H](O)c3cc4c(cc32)OCO4)cc(OC)c1O
> 50 µg/mL,16.8 µg/mL,48.2 µg/mL,COc1cc([C@@H]2c3cc4c(cc3[C@@H](O)[C@@]23CCOC3=O)OCO4)cc(OC)c1O
5.3 µg/mL,2.5 µg/mL,5.1 µg/mL,COc1cc([C@@H]2c3cc4c(cc3[C@H](O)[C@@]23CCOC3=O)OCO4)cc(OC)c1OC
19.2 µg/mL,1.7 µg/mL,19.4 µg/mL,COc1cc(C2CC(=O)c3cc4c(cc32)OCO4)cc(OC)c1O (stereo not given)
1.2 µg/mL,0.59 µg/mL,1.2 µg/mL,COc1cc([C@@H]2c3cc4c(cc3[C@]3(CO)COC(=O)[C@H]23)OCO4)cc(OC)c1OC
10.3 µg/mL,7.9 µg/mL,12 µg/mL,COc1cc([C@H]2C[C@@H](OC3CCCCC3)c3cc4c(cc32)OCO4)cc(OC)c1O
2.9 µg/mL,1.1 µg/mL,2.9 µg/mL,COc1cc(C2CC(=O)c3cc4c(cc32)OCO4)cc(OC)c1OC (stereo not given)
12 µg/mL,4.2 µg/mL,9.9 µg/mL,COc1cc([C@H]2C[C@H](O)c3cc4c(cc32)OCO4)cc(OC)c1O
28.8 µg/mL,7.1 µg/mL,31.3 µg/mL,COc1cc([C@H]2C[C@H](OC(C)(C)C)c3cc4c(cc32)OCO4)cc(OC)c1O

Compound,IC50 [1],IC50 [2],IC50 [3]
COc1cc([C@@H]2c3cc4c(cc3[C@H](O)[C@H]3COC(=O)[C@H]23)OCO4)cc(OC)c1OC [PODOFILOX],0.0043 µg/mL,0.0013 µg/mL,0.0043 µg/mL
COC(=O)[C@@]12CCO[C@@H]1c1cc3c(cc1[C@H]2c1cc(OC)c(OC)c(OC)c1)OCO3,17.4 µg/mL,5.7 µg/mL,11.9 µg/mL
COC(=O)[C@@]12CCO[C@@H]1c1cc3c(cc1[C@H]2c1cc(OC)c(O)c(OC)c1)OCO3,> 50 µg/mL,43 µg/mL,> 50 µg/mL
